Assay results taken from ChEMBL document CHEMBL2169803, “Brain Penetrant LRRK2 Inhibitor” (ACS Med Chem Lett, 2012).
Active and inactive are the calls of the source. The calls are words filed in the database; no cut-off is given here.

What was measured:
[1] = target: Leucine-rich repeat serine/threonine-protein kinase 2 (Mus musculus) (UniProt Q5S006); assay: Inhibition of LRRK2 autophosphorylation at Ser910 and Ser935 Swiss mouse 3T3 cells by immunoblotting analysis; assay type: cell-based
Procedure, shortened: (§1)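 Mouse Swiss 3T3 cells or mouse embryonic fibroblasts were treated with DMSO or increasing concentrations of compound for 90 min. Lysates were immunoblotted for LRRK2 phospho-Ser910, phospho-Ser935 and total LRRK2. Immunoblots were run in duplicate and are representative of at least two independent experiments.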

[2] = target: T1, Mitogen-activated protein kinase kinase kinase 9 (Homo sapiens, UniProt P80192); assay: Inhibition of MLK1 by radiometric assay
Procedure, shortened: (§2)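 Radioactivity-based enzymatic kinase assay run in the Dundee profiling panel of 138 kinases. Kinases were first screened at 10 μM inhibitor, with activity expressed relative to a DMSO control. A dose–response analysis then gave the IC50.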

Mus musculus [3] = assay: Inhibition of JNK3 in ip dosed C57BL/6 mouse brain by ADP-acylphosphate probe-based mass spectrometry; assay type: functional, organism-based
Procedure, shortened: (§3)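 KiNativ chemical proteomics on brains and spleens from mice dosed intraperitoneally at 3, 10, 30, 50 or 100 mg/kg, compared against vehicle-treated animals. Tissue lysed in 5× volume of detergent-free buffer and labeled with an ADP-acylphosphate probe. After workup and trypsin digestion, probe labeling was quantified by mass spectrometry across >150 protein and lipid kinases. Values reflect 5× dilution relative to intact tissue.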

[4] = target: T2, MAP kinase-interacting serine/threonine-protein kinase 2 (Homo sapiens, UniProt Q9HBH9); assay: Inhibition of MNK2 at 10 uM by radiometric assay
Procedure, shortened: (§4)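 Dundee panel of 138 kinases screened at 10 μM compound using radioactivity-based enzymatic assays. Activity was expressed relative to DMSO control.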

Mus musculus [5] = assay: Half life in mouse at 1 mg/kg, iv; assay type: ADME, organism-based; set-up: dose 1 mg/kg, route intravenous; settings: in vivo
Procedure, shortened: (§5)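 Mouse pharmacokinetics run by a contract lab; parameters reported include oral bioavailability (%F), plasma AUClast and half-life. Full PK parameter set is given in the Supporting Information.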

[6] = target: T2, MAP kinase-interacting serine/threonine-protein kinase 2; assay: Inhibition of MNK2 by radiometric assay; procedure, shortened: as §2
[7] = Oral bioavailability in mouse at 10 mg/kg; assay type: ADME, organism-based; settings: in vivo; procedure, shortened: as §5
Mus musculus [8] = assay: Inhibition of LRRK2 autophosphorylation at Ser910 and Ser935 in C57BL/6 mouse brain at 50 mg/kg, ip by immunoblotting analysis relative to vehicle-treated control; assay type: functional, organism-based; set-up: dose 50 mg/kg
Mus musculus [9] = assay: Inhibition of LRRK2 in ip dosed C57BL/6 mouse brain by ADP-acylphosphate probe-based mass spectrometry; assay type: functional, organism-based; procedure, shortened: as §3
Mus musculus [10] = assay: Inhibition of TBK1 in C57BL/6 mouse brain at 50 and 100 mg/kg, ip by ADP-acylphosphate probe-based mass spectrometry relative to vehicle-treated control; assay type: functional; settings: C57BL/6, ip, route intraperitoneal; procedure, shortened: as §3
Mus musculus [11] = assay: Inhibition of JNK2 in C57BL/6 mouse brain at 50 and 100 mg/kg, ip by ADP-acylphosphate probe-based mass spectrometry relative to vehicle-treated control; assay type: functional; settings: C57BL/6, ip, route intraperitoneal; procedure, shortened: as §3
Mus musculus [12] = assay: Inhibition of LRRK2 autophosphorylation at Ser910 and Ser935 in C57BL/6 mouse spleen at 50 mg/kg, ip by immunoblotting analysis relative to vehicle-treated control; assay type: functional, organism-based; set-up: dose 50 mg/kg
Mus musculus [13] = assay: Inhibition of LRRK2 autophosphorylation at Ser910 and Ser935 in C57BL/6 mouse brain at 100 mg/kg, ip by immunoblotting analysis relative to vehicle-treated control; assay type: functional, organism-based; set-up: dose 100 mg/kg
[14] = target: Leucine-rich repeat serine/threonine-protein kinase 2 (Mus musculus) (UniProt Q5S006); assay: Inhibition of LRRK2 autophosphorylation at Ser910 and Ser935 mouse embryonic fibroblast cells by immunoblotting analysis; assay type: cell-based; procedure, shortened: as §1
Mus musculus [15] = assay: Inhibition of LRRK2 in C57BL/6 mouse brain at 30 mg/kg, ip by ADP-acylphosphate probe-based mass spectrometry relative to vehicle-treated control; assay type: functional; settings: C57BL/6, Brain, route intraperitoneal; procedure, shortened: as §3
Mus musculus [16] = assay: Inhibition of LRRK2 in ip dosed C57BL/6 mouse spleen by ADP-acylphosphate probe-based mass spectrometry; assay type: functional, organism-based; procedure, shortened: as §3
Mus musculus [17] = assay: Inhibition of JNK3 in C57BL/6 mouse brain at 50 and 100 mg/kg, ip by ADP-acylphosphate probe-based mass spectrometry relative to vehicle-treated control; assay type: functional; settings: C57BL/6, ip, route intraperitoneal; procedure, shortened: as §3
Mus musculus [18] = assay: Inhibition of JNK1 in ip dosed C57BL/6 mouse brain by ADP-acylphosphate probe-based mass spectrometry; assay type: functional, organism-based; procedure, shortened: as §3
Liver = assay: Half life in mouse liver microsomes at 1 uM; assay type: ADME, Microsome
Procedure, shortened: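 Metabolic stability determined by incubation with mouse liver microsomes; half-life (T1/2) reported in minutes.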

Mus musculus [19] = assay: Inhibition of LRRK2 autophosphorylation at Ser910 and Ser935 in C57BL/6 mouse kidney at 50 mg/kg, ip by immunoblotting analysis relative to vehicle-treated control; assay type: functional, organism-based; set-up: dose 50 mg/kg
Mus musculus [20] = assay: Inhibition of LRRK2 autophosphorylation at Ser910 and Ser935 in C57BL/6 mouse kidney at 100 mg/kg, ip by immunoblotting analysis relative to vehicle-treated control; assay type: functional, organism-based; set-up: dose 100 mg/kg
[21] = test system: Mast/stem cell growth factor receptor Kit (Homo sapiens), P10721 [L576P]; assay: Inhibition of cKIT L576P mutant at 1 uM by KinomeScan assay
Mus musculus [22] = assay: Inhibition of TBK1 in ip dosed C57BL/6 mouse brain by ADP-acylphosphate probe-based mass spectrometry; assay type: functional, organism-based; procedure, shortened: as §3
Mus musculus [23] = assay: Inhibition of JNK2 in ip dosed C57BL/6 mouse brain by ADP-acylphosphate probe-based mass spectrometry; assay type: functional, organism-based; procedure, shortened: as §3
Mus musculus [24] = assay: Inhibition of LRRK2 in C57BL/6 mouse spleen at 10 mg/kg, ip by ADP-acylphosphate probe-based mass spectrometry relative to vehicle-treated control; assay type: functional; settings: C57BL/6, Spleen, route intraperitoneal; procedure, shortened: as §3
Mus musculus [25] = assay: Inhibition of LRRK2 autophosphorylation at Ser910 and Ser935 in C57BL/6 mouse brain at 10 mg/kg, ip by immunoblotting analysis relative to vehicle-treated control; assay type: functional, organism-based; set-up: dose 10 mg/kg
[26] = target: T1, Mitogen-activated protein kinase kinase kinase 9; assay: Inhibition of MLK1 at 10 uM by radiometric assay; procedure, shortened: as §4
Mus musculus [27] = assay: Inhibition of LRRK2 autophosphorylation at Ser910 and Ser935 in C57BL/6 mouse spleen at 100 mg/kg, ip by immunoblotting analysis relative to vehicle-treated control; assay type: functional, organism-based; set-up: dose 100 mg/kg
Mus musculus [28] = assay: Inhibition of LRRK2 in C57BL/6 mouse spleen at 30 to 100 mg/kg, ip by ADP-acylphosphate probe-based mass spectrometry relative to vehicle-treated control; assay type: functional; settings: dose mg/kg 30-100; route intraperitoneal; procedure, shortened: as §3
Mus musculus [29] = assay: Inhibition of LRRK2 autophosphorylation at Ser910 and Ser935 in C57BL/6 mouse brain at 30 mg/kg, ip by immunoblotting analysis relative to vehicle-treated control; assay type: functional, organism-based; set-up: dose 30 mg/kg
Mus musculus [30] = assay: Inhibition of JNK1 in C57BL/6 mouse brain at 50 and 100 mg/kg, ip by ADP-acylphosphate probe-based mass spectrometry relative to vehicle-treated control; assay type: functional; settings: C57BL/6, ip, route intraperitoneal; procedure, shortened: as §3
Mus musculus [31] = assay: Inhibition of LRRK2 in C57BL/6 mouse spleen at 3 mg/kg, ip by ADP-acylphosphate probe-based mass spectrometry relative to vehicle-treated control; assay type: functional; settings: C57BL/6, Spleen, route intraperitoneal; procedure, shortened: as §3
Mus musculus [32] = assay: Inhibition of LRRK2 in C57BL/6 mouse brain at 100 mg/kg, ip by ADP-acylphosphate probe-based mass spectrometry relative to vehicle-treated control; assay type: functional; procedure, shortened: as §3
Mus musculus [33] = assay: AUClast in mouse at 10 mg/kg, po; assay type: ADME, organism-based, Plasma; set-up: time 0 - last, dose 10 mg/kg, route oral; settings: in vivo; procedure, shortened: as §5
Mus musculus [34] = assay: Inhibition of LRRK2 in C57BL/6 mouse brain at 50 mg/kg, ip by ADP-acylphosphate probe-based mass spectrometry relative to vehicle-treated control; assay type: functional; settings: C57BL/6, Brain, route intraperitoneal; procedure, shortened: as §3
[35] = target: Leucine-rich repeat serine/threonine-protein kinase 2 (Homo sapiens) (UniProt Q5S007); settings: HEK293, 1 uM
[36] = test system: Leucine-rich repeat serine/threonine-protein kinase 2 (Homo sapiens), Q5S007 [G2019S]; settings: HEK293, 1 uM
Sequence of Leucine-rich repeat serine/threonine-protein kinase 2 (Homo sapiens), Q5S007 [G2019S] (Q5S007 whole entry G2019S): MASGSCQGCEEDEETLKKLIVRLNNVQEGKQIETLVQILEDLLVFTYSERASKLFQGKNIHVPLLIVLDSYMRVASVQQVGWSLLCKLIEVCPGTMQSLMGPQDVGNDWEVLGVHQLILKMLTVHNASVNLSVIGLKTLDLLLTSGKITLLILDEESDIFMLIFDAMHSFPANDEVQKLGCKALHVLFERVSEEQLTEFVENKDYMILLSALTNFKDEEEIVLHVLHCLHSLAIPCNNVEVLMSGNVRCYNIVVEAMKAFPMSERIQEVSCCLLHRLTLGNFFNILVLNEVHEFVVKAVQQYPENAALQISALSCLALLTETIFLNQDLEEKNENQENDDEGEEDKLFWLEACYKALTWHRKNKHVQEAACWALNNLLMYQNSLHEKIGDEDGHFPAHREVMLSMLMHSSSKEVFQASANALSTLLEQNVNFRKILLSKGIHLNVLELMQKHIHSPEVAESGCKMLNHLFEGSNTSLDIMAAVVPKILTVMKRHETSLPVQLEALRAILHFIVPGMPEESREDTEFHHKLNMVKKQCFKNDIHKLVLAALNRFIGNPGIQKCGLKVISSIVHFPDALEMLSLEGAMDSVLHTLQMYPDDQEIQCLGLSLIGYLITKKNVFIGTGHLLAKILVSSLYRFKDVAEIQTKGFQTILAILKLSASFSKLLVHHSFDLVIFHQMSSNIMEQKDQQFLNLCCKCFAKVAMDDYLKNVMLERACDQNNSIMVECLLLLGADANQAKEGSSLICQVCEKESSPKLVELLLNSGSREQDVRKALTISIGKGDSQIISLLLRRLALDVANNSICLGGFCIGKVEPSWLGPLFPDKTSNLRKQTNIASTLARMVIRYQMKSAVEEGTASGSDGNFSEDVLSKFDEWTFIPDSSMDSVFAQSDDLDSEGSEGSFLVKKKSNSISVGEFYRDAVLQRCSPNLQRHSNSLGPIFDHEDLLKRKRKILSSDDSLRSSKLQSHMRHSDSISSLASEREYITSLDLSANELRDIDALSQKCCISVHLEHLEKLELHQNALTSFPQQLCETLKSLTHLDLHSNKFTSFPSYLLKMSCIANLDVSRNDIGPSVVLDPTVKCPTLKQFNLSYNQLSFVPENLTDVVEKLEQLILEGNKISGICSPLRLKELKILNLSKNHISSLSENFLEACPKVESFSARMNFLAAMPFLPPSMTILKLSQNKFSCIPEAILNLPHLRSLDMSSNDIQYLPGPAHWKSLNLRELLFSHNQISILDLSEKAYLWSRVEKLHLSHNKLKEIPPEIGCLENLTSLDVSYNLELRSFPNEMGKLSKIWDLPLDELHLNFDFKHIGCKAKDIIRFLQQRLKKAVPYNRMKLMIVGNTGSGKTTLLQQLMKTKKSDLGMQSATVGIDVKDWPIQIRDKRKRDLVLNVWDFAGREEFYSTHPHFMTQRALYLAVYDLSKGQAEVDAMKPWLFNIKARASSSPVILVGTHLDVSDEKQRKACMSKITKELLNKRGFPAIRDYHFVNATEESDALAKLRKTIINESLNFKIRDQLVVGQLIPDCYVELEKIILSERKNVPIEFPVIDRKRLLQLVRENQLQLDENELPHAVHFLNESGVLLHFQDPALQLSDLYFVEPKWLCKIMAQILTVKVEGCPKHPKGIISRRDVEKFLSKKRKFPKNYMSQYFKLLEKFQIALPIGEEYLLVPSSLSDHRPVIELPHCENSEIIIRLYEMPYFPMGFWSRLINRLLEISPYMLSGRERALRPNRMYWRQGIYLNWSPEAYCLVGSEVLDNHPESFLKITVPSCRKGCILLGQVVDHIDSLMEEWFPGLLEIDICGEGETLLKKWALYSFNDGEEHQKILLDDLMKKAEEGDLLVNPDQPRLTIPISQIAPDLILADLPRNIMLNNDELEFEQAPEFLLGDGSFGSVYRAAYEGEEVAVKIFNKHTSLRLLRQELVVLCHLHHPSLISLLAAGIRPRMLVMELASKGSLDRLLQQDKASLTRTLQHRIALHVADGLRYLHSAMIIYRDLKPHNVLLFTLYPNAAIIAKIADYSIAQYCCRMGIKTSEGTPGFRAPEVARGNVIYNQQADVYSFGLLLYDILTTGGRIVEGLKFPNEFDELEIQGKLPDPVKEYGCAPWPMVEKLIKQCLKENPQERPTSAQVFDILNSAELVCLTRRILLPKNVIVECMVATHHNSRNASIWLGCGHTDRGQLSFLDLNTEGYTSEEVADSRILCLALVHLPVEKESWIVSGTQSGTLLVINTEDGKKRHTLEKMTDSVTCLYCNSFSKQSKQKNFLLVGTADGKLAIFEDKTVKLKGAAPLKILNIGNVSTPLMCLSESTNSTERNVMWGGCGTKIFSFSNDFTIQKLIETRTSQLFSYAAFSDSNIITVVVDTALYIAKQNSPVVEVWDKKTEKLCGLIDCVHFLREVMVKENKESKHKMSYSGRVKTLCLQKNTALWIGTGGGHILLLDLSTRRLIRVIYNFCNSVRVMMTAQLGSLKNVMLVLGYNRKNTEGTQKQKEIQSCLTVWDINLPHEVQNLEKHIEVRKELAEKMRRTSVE

Sequence of Leucine-rich repeat serine/threonine-protein kinase 2 (Mus musculus) (Q5S006 whole entry): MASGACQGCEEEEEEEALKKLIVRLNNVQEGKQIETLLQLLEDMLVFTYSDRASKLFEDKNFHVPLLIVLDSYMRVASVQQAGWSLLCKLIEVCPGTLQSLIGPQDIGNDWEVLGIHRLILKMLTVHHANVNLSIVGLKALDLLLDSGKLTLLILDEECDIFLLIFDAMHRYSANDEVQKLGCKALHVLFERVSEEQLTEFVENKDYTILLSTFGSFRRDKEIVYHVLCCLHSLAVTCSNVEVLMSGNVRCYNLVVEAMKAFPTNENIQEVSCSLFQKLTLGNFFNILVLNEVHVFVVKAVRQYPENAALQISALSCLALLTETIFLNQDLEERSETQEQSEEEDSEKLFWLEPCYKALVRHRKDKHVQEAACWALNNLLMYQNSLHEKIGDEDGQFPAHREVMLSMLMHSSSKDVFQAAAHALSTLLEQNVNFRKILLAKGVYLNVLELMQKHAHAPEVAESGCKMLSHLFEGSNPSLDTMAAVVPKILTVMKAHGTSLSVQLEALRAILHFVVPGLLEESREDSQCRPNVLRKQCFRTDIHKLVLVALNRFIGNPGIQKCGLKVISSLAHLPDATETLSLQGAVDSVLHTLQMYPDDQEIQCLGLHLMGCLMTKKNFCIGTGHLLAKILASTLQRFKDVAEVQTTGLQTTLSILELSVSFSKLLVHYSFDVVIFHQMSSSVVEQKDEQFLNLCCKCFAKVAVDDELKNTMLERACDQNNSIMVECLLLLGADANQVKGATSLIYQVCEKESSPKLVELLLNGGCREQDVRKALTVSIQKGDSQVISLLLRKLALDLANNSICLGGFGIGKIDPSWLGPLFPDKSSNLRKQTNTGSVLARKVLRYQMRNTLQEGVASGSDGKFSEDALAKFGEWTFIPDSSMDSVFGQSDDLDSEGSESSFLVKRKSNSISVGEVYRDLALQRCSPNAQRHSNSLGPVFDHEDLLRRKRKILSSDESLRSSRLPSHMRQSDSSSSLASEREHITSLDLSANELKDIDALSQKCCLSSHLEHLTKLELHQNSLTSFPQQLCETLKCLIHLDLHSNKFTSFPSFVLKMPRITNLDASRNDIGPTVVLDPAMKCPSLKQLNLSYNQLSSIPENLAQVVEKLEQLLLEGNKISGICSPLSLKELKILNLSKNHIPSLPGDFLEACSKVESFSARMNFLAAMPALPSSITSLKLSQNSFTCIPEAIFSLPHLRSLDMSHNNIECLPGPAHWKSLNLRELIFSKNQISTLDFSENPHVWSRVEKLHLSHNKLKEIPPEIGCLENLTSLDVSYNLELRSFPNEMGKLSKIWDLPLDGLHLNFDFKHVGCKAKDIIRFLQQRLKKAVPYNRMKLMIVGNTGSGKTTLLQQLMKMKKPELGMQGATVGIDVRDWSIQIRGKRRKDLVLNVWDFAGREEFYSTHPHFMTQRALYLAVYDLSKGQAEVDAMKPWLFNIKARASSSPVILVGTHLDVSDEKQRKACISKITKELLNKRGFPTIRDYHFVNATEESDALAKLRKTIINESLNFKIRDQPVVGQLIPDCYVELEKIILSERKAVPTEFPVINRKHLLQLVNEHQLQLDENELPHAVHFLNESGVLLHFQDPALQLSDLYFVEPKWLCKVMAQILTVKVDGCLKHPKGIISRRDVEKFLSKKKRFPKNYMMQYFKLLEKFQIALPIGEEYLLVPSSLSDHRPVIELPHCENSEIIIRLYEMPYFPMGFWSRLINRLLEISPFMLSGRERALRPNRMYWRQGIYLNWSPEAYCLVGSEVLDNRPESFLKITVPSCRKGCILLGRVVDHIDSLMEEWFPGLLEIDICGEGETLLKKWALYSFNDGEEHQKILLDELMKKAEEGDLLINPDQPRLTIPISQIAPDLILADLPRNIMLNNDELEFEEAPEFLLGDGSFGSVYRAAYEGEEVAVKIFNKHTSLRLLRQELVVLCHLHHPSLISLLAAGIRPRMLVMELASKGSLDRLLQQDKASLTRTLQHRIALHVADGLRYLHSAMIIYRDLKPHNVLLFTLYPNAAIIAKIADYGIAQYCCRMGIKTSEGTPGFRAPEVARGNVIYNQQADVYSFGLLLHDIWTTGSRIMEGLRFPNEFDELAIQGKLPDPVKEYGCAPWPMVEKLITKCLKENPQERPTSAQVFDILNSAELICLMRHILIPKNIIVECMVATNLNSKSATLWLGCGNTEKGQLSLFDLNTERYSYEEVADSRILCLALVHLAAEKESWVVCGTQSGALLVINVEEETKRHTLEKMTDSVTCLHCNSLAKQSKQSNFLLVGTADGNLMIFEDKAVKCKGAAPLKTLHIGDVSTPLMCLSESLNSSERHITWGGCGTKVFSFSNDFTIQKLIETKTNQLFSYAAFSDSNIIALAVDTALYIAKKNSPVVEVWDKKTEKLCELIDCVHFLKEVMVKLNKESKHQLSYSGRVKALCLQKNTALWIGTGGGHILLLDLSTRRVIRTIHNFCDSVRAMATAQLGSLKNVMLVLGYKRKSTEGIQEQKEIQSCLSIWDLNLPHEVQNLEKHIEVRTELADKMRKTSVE
Sequence of Leucine-rich repeat serine/threonine-protein kinase 2 (Homo sapiens) (Q5S007 whole entry): as the sequence (Q5S007 whole entry G2019S) above, with S2019G counted along it

**Q.** With CNc1nc(Nc2ccc(C(=O)N3CCOCC3)cc2OC)ncc1Cl as the molecule, how does the inhibition [1] read?
**A.** Dose-dependent effect

**Q.** What about the IC50 [2] of the same molecule?
**A.** 2.1 µM

**Q.** What about the inhibition (Mus musculus [3]) of the same molecule?
**A.** Dose-dependent effect

**Q.** What about the inhibition [4] of the same molecule?
**A.** > 80%

**Q.** And the t1/2 (Mus musculus [5])?
**A.** 7.8 min

**Q.** What about the IC50 [6] of the same molecule?
**A.** 0.6 µM

**Q.** What about the bioavailability [7] of the same molecule?
**A.** 67%

**Q.** And the inhibition (Mus musculus [8])?
**A.** Active

**Q.** And the inhibition (Mus musculus [9])?
**A.** Dose-dependent effect

**Q.** What about the inhibition in vivo at 100 mg/kg (Mus musculus [10]) of the same molecule?
**A.** 35%

**Q.** What about the inhibition in vivo at 100 mg/kg (Mus musculus [11]) of the same molecule?
**A.** 35%

**Q.** And the inhibition (Mus musculus [12])?
**A.** Active

**Q.** What about the inhibition (Mus musculus [13]) of the same molecule?
**A.** Active

**Q.** What about the inhibition [14] of the same molecule?
**A.** Dose-dependent effect

**Q.** What about the inhibition in vivo at 30 mg/kg (Mus musculus [15]) of the same molecule?
**A.** 40%

**Q.** What about the inhibition (Mus musculus [16]) of the same molecule?
**A.** Dose-dependent effect

**Q.** What about the inhibition in vivo at 100 mg/kg (Mus musculus [17]) of the same molecule?
**A.** 35%

**Q.** And the inhibition (Mus musculus [18])?
**A.** Dose-dependent effect

**Q.** And the t1/2 (Liver)?
**A.** 13 min

**Q.** And the inhibition (Mus musculus [19])?
**A.** Active

**Q.** What about the inhibition (Mus musculus [20]) of the same molecule?
**A.** Active

**Q.** And the inhibition [21]?
**A.** Active

**Q.** And the inhibition (Mus musculus [22])?
**A.** Dose-dependent effect

**Q.** What about the inhibition (Mus musculus [23]) of the same molecule?
**A.** Dose-dependent effect

**Q.** And the inhibition in vivo at 10 mg/kg (Mus musculus [24])?
**A.** 80%

**Q.** What about the inhibition (Mus musculus [25]) of the same molecule?
**A.** Active

**Q.** And the inhibition [26]?
**A.** > 80%

**Q.** What about the inhibition (Mus musculus [27]) of the same molecule?
**A.** Active

**Q.** What about the “inhibition (INH)” value (Mus musculus [28]) of the same molecule?
**A.** >90%

**Q.** What about the inhibition (Mus musculus [29]) of the same molecule?
**A.** Active

**Q.** And the inhibition in vivo at 100 mg/kg (Mus musculus [30])?
**A.** 35%

**Q.** And the inhibition in vivo at 3 mg/kg (Mus musculus [31])?
**A.** 40%

**Q.** And the inhibition in vivo at 100 mg/kg (Mus musculus [32]; C57BL/6, Brain, route intraperitoneal)?
**A.** 70%

**Q.** What about the AUClast (Mus musculus [33]) of the same molecule?
**A.** 502 ng·h/mL

**Q.** And the inhibition in vivo at 50 mg/kg (Mus musculus [34])?
**A.** 70%

**Q.** Which results are given for COc1cc(C(=O)N2CCC(N3CCN(C)CC3)CC2)ccc1Nc1ncc2c(n1)N(C)c1ccccc1C(=O)N2C?
**A.** inhibition [35]: Active; inhibition [36]: Active; inhibition (Mus musculus [32]): inactive
